According to publication PMC3253528 (Journal of the American Chemical Society, 2011):
Values joined by “and” are separate entries in the source; they are usually repeats but may differ in a detail not shown here. Equal entries are not always repeated.

Key:
procaspase-3 = target: T1, procaspase-3 (Homo sapiens, UniProt P42574); assay: procaspase-3 self-activation assay; type: biochemical
T1 sequence (P42574 1-277): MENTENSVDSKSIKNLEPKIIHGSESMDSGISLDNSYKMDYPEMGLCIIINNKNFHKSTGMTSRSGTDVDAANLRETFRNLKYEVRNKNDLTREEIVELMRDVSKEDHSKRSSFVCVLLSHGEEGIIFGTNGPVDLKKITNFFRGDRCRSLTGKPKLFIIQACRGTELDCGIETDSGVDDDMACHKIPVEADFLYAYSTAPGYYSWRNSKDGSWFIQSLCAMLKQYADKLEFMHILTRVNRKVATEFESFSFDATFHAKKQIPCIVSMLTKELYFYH
Method in brief: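 Known promiscuous enzyme-inhibiting aggregators (panel of six) were each tested for ability to activate wild-type procaspase-3. The self-activation assay is run at 37°C.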

caspase-3 = target: T2, caspase-3 (Homo sapiens, UniProt P42574); assay: inhibition of mature caspase-3 by known aggregators; type: biochemical
T2 sequence (P42574 29-175 limits assumed): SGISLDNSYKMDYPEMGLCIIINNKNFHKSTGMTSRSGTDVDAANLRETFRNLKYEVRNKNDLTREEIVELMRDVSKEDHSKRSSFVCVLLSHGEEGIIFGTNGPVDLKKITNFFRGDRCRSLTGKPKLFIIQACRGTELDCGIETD
T2 sequence (P42574 176-277 limits assumed): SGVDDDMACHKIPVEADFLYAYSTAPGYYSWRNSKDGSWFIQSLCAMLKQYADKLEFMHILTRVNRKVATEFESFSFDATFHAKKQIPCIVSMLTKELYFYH

dynamic light scattering = type: physicochemical; details: DLS conc. 50 μM

Row | activation of procaspase-3 by known aggregators (procaspase-3) | inhibition of mature caspase-3 (caspase-3) | Compound | DLS Intensity (dynamic light scattering; 25°C) | Radius (dynamic light scattering; 25°C) | DLS Intensity (dynamic light scattering; 37°C) [kcps] | Radius (dynamic light scattering; 37°C) [nm]
1 | no activation | inhibited | Nc1c(/N=N/c2ccc(-c3ccc(/N=N/c4cc(S(=O)(=O)O)c5ccccc5c4N)cc3)cc2)cc(S(=O)(=O)O)c2ccccc12 [Congo red] |  |  |  | 
2 |  |  | O=C1OC(c2cc(I)c(O)c(I)c2)(c2cc(I)c(O)c(I)c2)c2ccccc21 [TIPT, 3′,3″,5′,5″-tetraiodophenolpthalein] | 3903.5 kcps and 3903.5 ± 1423.0 kcps | 71.1 nm and 71.1 ± 8.6 nm | 3933.2 ± 1369.0 | 76.7 ± 7.8
